Consider 2 compounds from ChEMBL document CHEMBL4024779, “Novel Terminal Bipheny-Based Diapophytoene Desaturases (CrtN) Inhibitors as Anti-MRSA/VISR/LRSA Agents with Reduced hERG Activity” (J Med Chem, 2018).

Series [1] addresses Voltage-gated inwardly rectifying potassium channel KCNH2 (Homo sapiens, UniProt Q12809). In words: Inhibition of human ERG expressed in CHO cells at -80 mV holding potential after 3 mins by QPatch test. The format is cell-based. Background: Patch clamp records ionic current or voltage across a cell membrane.
A short description of series [2]: Cmax in Sprague-Dawley rat at 5 mg/kg, iv administered as single dose by LC-MS/MS analysis. The series is classed as ADME, organism-based. Further details: dose 5 mg/kg, route intravenous. The settings on record: in vivo.
In the next series the test system is Rattus norvegicus. In words: Toxicity in Sprague-Dawley rat at 60 to 1000 mg/kg, po administered as single dose assessed as changes in body weight measured during 2 weeks post administration. The format is organism-based. The settings on record: in vivo, 336 h. The method, boiled down: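 Rats, 30 in total, randomised into three groups. Each received a single oral dose of 60, 250 or 1000 mg/kg on day 1. Poisoning symptoms, mortality, behaviour, water and food consumption and body weight monitored immediately and over 2 weeks.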

A short description of series [3]: Inhibition of CrtN in methicillin-resistant Staphylococcus aureus NRS100 assessed as reduction in staphyloxanthin levels after 48 hrs by spectrophotometric method-based pigment inhibition assay.
The nature of series [4]: AUC (0 to 24 hrs) in mouse at 10 mg/kg, po administered as single dose by LC-MS/MS analysis. The format is ADME, organism-based. Details: time < 24 hr, dose 10 mg/kg, route oral. The settings on record: in vivo.
Series [5] is described as follows: Tmax in Sprague-Dawley rat at 10 mg/kg, ip administered as single dose by LC-MS/MS analysis. The format is ADME, organism-based. The settings on record: in vivo.
For series [6], the target named is T1, 4,4'-diapophytoene desaturase (4,4'-diaponeurosporene-forming) (Staphylococcus aureus (strain MW2)) (UniProt Q8NUQ6).
T1 sequence (whole entry): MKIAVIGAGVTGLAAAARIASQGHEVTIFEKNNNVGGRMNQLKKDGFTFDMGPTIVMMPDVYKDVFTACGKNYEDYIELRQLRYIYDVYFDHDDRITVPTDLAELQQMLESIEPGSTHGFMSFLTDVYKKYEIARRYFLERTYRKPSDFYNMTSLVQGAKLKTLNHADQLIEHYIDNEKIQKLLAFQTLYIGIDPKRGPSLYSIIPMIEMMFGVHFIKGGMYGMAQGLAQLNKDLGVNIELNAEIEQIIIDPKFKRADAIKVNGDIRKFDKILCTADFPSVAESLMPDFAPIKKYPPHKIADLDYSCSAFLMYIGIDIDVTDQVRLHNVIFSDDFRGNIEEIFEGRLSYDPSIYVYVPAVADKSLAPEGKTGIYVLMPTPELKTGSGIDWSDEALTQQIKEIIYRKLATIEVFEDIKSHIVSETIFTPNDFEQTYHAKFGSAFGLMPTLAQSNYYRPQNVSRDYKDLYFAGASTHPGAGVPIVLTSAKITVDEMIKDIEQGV
Particulars: Staphylococcus aureus subsp. aureus MW2; USA400; 1 uM.

A short description of series [7]: Inhibition of CrtN in methicillin-resistant Staphylococcus aureus XN108 assessed as reduction in staphyloxanthin levels after 48 hrs by spectrophotometric method-based pigment inhibition assay.
Another series addresses Cytochrome P450 3A4 (Homo sapiens, UniProt P08684). In words: Inhibition of CYP3A4 in human liver microsomes using testosterone as substrate upto 10 uM after 5 mins in presence of NADPH by LC-MS/MS analysis. The format is ADME. A general note: Liver microsomes are vesicles of endoplasmic reticulum, rich in cytochrome P450 enzymes.
The target of another series is Cytochrome P450 2C19 (Homo sapiens, UniProt P33261). In words: Inhibition of CYP2C19 in human liver microsomes using mephenytoin as substrate upto 10 uM after 45 mins in presence of NADPH by LC-MS/MS analysis. The series is classed as ADME.
Sequence of Cytochrome P450 2C19 (P33261 whole entry): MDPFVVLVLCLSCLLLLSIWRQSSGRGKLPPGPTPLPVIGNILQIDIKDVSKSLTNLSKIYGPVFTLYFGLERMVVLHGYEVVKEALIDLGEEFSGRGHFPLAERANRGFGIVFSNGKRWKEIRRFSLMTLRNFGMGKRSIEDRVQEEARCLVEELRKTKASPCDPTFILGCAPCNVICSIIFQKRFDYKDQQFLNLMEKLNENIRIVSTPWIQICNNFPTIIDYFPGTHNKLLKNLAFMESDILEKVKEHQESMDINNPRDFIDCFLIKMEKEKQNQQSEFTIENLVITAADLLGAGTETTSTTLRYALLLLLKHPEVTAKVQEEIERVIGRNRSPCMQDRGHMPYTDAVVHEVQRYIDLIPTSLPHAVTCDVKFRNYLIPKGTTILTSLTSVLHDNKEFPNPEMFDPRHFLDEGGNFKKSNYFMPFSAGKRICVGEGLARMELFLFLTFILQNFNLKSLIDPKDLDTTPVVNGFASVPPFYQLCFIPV
Series [8] has as its system Staphylococcus aureus. In words: In vivo anti-virulence activity against methicillin-resistant Staphylococcus aureus LRSA56 infected in BALB/c mouse model assessed as reduction in bacterial load in kidney at 0.1 mg bid for 3.5 days administered intraperitoneally 6 hrs post infection by serial dilution method relative to control. The format is functional. Further details: scale not given: the % may be the effect or the level left. The method, boiled down:
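Mice were infected by retro-orbital injection with LRSA56 (5.0 × 10^7 CFU) or LRSA202 (7.0 × 10^7 CFU). Compound was given intraperitoneally 6 h after infection. […] Log10 CFU was counted in kidneys and hearts, with groups compared by two-tailed Mann-Whitney test.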

For series [9], the system named is Staphylococcus aureus. In words: In vivo anti-virulence activity against Staphylococcus aureus Newman in mouse lethal infection model assessed as host survival rate at 0.1 mg bid for 3.5 days administered intraperitoneally 6 hrs post infection and measured on day 8. The format is functional. The method, boiled down:
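In a lethal sepsis model, mice (n=15) were challenged with 2 × 10^8 CFU S. aureus Newman. Animal survival was recorded daily through day 8.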

Series [10] in a line: Tmax in Sprague-Dawley rat at 5 mg/kg, iv administered as single dose by LC-MS/MS analysis. The series is classed as ADME, organism-based. Particulars: in vivo.
Series [11] can be described thus: AUC (0 to infinity) in Sprague-Dawley rat at 10 mg/kg, po administered as single dose by LC-MS/MS analysis. Details: dose 10 mg/kg, route oral, time infinity. The format is ADME, organism-based. The settings on record: in vivo.
The target of series [12] is T2, 4,4'-diapophytoene desaturase (4,4'-diaponeurosporene-forming) (Staphylococcus aureus (strain USA300)) (UniProt Q2FDU6).
T2 sequence (whole entry): T1 sequence (whole entry) with Q500R
The settings on record: Staphylococcus aureus LAC, 1 uM.

Series [13] can be described thus: Tmax in mouse at 2 mg/kg, iv administered as single dose by LC-MS/MS analysis. The format is ADME, organism-based. Particulars: in vivo.
Series [14] in a line: AUC (0 to 24 hrs) in Sprague-Dawley rat at 10 mg/kg, po administered as single dose by LC-MS/MS analysis. Particulars: in vivo. Details: time < 24 hr, dose 10 mg/kg, route oral. The format is ADME, organism-based.
A short description of series [15]: Cmax in Sprague-Dawley rat at 10 mg/kg, ip administered as single dose by LC-MS/MS analysis. The series is classed as ADME, organism-based. Details: dose 10 mg/kg, route intraperitoneal. The settings on record: in vivo.
Series [16] is described as follows: Clearance in mouse at 2 mg/kg, iv administered as single dose by LC-MS/MS analysis. The series is classed as ADME, organism-based. The settings on record: in vivo.
Series [17] is described as follows: Tmax in Sprague-Dawley rat at 10 mg/kg, po administered as single dose by LC-MS/MS analysis. The series is classed as ADME, organism-based. The settings on record: in vivo.
Series [18] deals with Staphylococcus aureus. In words: In vivo anti-virulence activity against methicillin-resistant Staphylococcus aureus XN108 infected in BALB/c mouse model assessed as reduction in bacterial load in heart at 0.1 mg bid for 3.5 days administered intraperitoneally 6 hrs post infection by serial dilution method relative to linezolid. The series is classed as functional, organism-based. The method, boiled down:
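Mice infected retro-orbitally with S. aureus NF65Y (3.5 × 10^8 CFU) or XN108 (2.1 × 10^8 CFU). Test compound given i.p. b.i.d. starting 6 h post-infection. […] Log10 CFU per kidney and heart counted. Two-tailed Mann−Whitney test.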

Numbering of substitutions follows the chain as printed. pIC50: −log10 of the molar value. Active and inactive are the calls of the source. No cut-off for these calls is given here.

By pIC50 is commonly meant −log10 of the IC50, conventionally taken in molar units. A word on the Cmax: it is the peak of the concentration-time curve. In general, AUC(0-t) refers to exposure summed from dosing to a finite time, without extrapolation to infinity. The Tmax is the time at which the peak concentration occurs. By AUC(0-inf) is commonly meant the area under the concentration-time curve extrapolated to infinity. In general, clearance refers to the volume of plasma or blood freed of the substance per unit of time.

Sequence of Voltage-gated inwardly rectifying potassium channel KCNH2 (Q12809 whole entry): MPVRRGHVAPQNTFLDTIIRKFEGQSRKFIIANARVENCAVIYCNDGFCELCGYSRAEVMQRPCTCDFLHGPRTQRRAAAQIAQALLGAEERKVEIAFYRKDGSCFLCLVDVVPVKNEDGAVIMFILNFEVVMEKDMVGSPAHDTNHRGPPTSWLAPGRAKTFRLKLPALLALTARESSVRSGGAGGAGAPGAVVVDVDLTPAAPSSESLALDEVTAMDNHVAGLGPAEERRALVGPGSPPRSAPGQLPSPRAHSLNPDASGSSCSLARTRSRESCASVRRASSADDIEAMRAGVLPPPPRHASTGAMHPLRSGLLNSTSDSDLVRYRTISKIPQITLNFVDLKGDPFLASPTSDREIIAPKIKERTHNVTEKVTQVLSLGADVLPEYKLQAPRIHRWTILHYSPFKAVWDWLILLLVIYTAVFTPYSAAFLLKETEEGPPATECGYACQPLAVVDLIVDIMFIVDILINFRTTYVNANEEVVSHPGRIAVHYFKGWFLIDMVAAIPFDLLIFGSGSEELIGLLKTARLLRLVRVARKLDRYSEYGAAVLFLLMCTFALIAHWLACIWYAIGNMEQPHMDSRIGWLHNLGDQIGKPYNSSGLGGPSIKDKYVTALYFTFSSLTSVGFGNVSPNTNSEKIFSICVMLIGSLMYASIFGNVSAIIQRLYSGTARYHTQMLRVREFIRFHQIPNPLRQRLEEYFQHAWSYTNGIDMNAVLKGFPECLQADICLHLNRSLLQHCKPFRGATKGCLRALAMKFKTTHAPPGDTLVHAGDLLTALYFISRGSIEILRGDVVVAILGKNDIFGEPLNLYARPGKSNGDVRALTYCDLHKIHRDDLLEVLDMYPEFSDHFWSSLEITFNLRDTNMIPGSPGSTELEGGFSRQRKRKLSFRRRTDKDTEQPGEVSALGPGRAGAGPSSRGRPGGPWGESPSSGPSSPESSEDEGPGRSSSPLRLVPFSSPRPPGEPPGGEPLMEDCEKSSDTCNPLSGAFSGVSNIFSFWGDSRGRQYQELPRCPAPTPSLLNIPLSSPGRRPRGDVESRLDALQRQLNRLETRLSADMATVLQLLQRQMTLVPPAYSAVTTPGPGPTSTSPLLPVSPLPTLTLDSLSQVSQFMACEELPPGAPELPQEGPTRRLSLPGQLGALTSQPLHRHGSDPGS
Sequence of Cytochrome P450 3A4 (P08684 whole entry): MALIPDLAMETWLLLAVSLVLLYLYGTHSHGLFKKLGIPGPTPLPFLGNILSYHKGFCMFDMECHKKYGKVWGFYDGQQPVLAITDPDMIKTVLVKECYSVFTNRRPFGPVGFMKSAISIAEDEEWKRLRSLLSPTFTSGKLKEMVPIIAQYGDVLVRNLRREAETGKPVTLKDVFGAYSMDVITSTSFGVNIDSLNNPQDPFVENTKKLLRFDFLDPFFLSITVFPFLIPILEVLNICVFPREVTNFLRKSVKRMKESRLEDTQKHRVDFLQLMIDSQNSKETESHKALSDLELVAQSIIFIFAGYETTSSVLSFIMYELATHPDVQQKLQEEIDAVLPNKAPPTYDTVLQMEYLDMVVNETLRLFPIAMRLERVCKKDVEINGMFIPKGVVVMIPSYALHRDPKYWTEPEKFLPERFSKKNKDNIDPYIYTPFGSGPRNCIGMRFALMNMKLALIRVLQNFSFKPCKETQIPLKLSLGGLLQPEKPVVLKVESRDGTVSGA

Compound `CN(C/C=C/c1ccc(-c2ccccc2)cc1)Cc1cccc2cc[nH]c12.Cl` showed a negative-log IC50 (pIC50) in series [1] of less than 4.40.
Regarding `CN(C/C=C/c1ccc(-c2ccccc2)cc1)Cc1coc2ccccc12.Cl`, the Cmax in [2] amounted to 4.61 µg/mL; in [15] it was 130 µg/mL. In addition, the Activity result in the series on Rattus norvegicus is “Non-Toxic”; with Staphylococcus aureus [8], more than 83%. Moreover, the negative logarithm of the IC50 (pIC50) in series [3] is 8.92; in series [7] it was 9.70; at Cytochrome P450 3A4 it was less than 5.00; at Cytochrome P450 2C19, less than 5.00. Besides, the results for the AUC(0-t) at 24 h in series [4] and in series [14] were 4530 ng·h/mL and 899 ng·h/mL, respectively. The Tmax in [5] is 3 h; in [10], 4.8 min; in series [13] it was 4.8 min; in series [17], 2 h. Besides, the figures for the Survival (in [6]; with Staphylococcus aureus [9]; in series [12]) were 2.3%, more than 70% and 0.7%, respectively. The compound also gave an AUC(0-inf) in series [11] of 930 ng·h/mL. The compound also showed a clearance in series [16] of 30.7 mL/min/kg. Also, the outcome in the series with Staphylococcus aureus [18] was Active.
